According to ChEMBL document CHEMBL1135185, “Synthesis and PTP1B inhibition of 1,2-naphthoquinone derivatives as potent anti-diabetic agents” (Bioorg Med Chem Lett, 2002):
pIC50: −log10 of the molar value. Calls of active or inactive are those of the source. No cut-off for these calls is given here.

Key:
[1] = biological target: T1, Tyrosine-protein phosphatase non-receptor type 1 (Homo sapiens, UniProt P18031); assay: Inhibition of human Protein-tyrosine phosphatase 1B (PTP1B) using fluorescein diphosphate (FDP)
T1 sequence (P18031 whole entry): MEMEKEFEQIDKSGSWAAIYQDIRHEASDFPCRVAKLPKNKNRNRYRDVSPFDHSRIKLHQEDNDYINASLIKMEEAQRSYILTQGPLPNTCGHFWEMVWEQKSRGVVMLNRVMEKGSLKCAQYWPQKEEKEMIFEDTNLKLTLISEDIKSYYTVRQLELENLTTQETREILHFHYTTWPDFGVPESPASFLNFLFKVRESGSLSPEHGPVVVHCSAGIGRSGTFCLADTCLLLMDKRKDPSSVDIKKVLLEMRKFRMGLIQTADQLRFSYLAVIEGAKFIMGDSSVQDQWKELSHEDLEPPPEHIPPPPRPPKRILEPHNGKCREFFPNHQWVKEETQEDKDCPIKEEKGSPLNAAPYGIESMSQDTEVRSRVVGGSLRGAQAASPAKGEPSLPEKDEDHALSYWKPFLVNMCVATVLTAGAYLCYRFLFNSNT
How it was run: (§1)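 Recombinant human PTP1B enzyme, fluorescein diphosphate (FDP) as substrate. Enzyme activity was followed by fluorescence measurement. IC50 values were obtained by direct regression curve analysis.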

[2] = biological target: T1, Tyrosine-protein phosphatase non-receptor type 1; assay: In vitro inhibitory activity against recombinant human protein-tyrosine phosphatase 1B (PTP1B) using fluorescein diphosphate (FDP) as a substrate; settings: for pIC50: read-out: IC50; how it was run: as §1
[3] = In vitro inhibitory activity against recombinant human PPI using fluorescein diphosphate (FDP) as a substrate
[4] = biological target: T2, Receptor-type tyrosine-protein phosphatase C (Homo sapiens, UniProt P08575); assay: In vitro inhibitory activity against recombinant human CD45 using fluorescein diphosphate (FDP) as a substrate
T2 sequence (P08575 whole entry): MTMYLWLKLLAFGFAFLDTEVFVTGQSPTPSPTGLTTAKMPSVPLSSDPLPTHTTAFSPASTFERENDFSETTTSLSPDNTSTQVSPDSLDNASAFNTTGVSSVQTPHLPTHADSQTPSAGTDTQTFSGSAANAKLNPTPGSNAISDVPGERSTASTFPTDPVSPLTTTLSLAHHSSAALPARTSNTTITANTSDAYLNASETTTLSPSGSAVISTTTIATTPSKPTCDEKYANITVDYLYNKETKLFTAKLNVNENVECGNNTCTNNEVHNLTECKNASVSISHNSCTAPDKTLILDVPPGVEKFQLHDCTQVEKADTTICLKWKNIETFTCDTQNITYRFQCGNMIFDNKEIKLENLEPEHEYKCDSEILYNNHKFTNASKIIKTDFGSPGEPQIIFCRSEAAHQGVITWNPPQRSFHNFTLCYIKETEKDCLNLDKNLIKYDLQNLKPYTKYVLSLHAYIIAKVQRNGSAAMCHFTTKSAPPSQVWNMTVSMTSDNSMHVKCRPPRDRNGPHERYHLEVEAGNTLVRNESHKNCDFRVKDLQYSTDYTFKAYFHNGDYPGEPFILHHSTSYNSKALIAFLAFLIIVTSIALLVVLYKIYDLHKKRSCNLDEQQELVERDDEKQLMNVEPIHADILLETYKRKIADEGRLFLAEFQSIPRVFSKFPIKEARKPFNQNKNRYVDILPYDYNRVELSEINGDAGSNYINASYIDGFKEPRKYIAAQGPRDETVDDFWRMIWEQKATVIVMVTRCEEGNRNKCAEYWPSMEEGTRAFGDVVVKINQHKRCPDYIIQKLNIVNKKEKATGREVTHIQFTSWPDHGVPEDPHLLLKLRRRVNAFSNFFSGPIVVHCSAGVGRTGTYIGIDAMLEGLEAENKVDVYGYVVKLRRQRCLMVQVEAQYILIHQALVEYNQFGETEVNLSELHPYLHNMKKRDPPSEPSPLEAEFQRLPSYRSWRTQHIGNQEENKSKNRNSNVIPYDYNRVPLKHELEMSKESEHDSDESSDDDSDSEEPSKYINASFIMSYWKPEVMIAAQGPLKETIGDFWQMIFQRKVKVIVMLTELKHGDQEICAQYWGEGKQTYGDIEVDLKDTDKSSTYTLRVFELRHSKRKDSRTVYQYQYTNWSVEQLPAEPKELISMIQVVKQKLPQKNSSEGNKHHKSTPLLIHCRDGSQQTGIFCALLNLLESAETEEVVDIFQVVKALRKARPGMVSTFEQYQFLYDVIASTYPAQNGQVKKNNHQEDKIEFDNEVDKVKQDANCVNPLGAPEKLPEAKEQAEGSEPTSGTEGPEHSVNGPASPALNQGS

[5] = biological target: T3, M-phase inducer phosphatase 2 (Homo sapiens, UniProt P30305); assay: In vitro inhibitory activity against recombinant human Cdc25B using fluorescein diphosphate (FDP) as a substrate
T3 sequence (P30305 whole entry): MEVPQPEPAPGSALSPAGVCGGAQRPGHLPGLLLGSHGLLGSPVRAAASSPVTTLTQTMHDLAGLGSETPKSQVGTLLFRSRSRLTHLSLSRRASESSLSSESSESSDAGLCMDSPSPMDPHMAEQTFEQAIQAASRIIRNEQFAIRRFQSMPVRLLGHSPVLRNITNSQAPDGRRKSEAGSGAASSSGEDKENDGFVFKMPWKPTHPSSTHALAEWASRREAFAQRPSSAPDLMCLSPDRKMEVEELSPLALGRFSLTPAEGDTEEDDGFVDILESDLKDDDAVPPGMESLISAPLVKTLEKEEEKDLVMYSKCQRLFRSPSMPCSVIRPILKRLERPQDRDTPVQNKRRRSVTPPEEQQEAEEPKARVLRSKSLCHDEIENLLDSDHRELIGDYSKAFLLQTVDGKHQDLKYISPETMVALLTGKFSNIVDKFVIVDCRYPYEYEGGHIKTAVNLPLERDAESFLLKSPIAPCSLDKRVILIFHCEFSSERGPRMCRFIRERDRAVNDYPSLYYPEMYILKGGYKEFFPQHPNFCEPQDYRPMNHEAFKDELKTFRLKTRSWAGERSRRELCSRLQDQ

[6] = In vitro inhibitory activity against recombinant […] Yop using fluorescein diphosphate (FDP) as a substrate
[7] = biological target: T1, Tyrosine-protein phosphatase non-receptor type 1; assay: In vitro inhibitory activity against recombinant human protein-tyrosine phosphatase 1B (PTP1B) using fluorescein diphosphate (FDP) as a substrate; Not active; how it was run: as §1
Mus musculus = assay: In vivo test to determine the ability to reduce plasma glucose levels in ob/ob mice at oral dose of 25 mg/kg/day for 5 days; Active; type: functional, organism-based
[8] = biological target: Receptor-type tyrosine-protein phosphatase F (Homo sapiens, UniProt P10586); assay: In vitro inhibitory activity against recombinant human LAR using fluorescein diphosphate (FDP) as a substrate
Chain of Receptor-type tyrosine-protein phosphatase F (P10586 whole entry): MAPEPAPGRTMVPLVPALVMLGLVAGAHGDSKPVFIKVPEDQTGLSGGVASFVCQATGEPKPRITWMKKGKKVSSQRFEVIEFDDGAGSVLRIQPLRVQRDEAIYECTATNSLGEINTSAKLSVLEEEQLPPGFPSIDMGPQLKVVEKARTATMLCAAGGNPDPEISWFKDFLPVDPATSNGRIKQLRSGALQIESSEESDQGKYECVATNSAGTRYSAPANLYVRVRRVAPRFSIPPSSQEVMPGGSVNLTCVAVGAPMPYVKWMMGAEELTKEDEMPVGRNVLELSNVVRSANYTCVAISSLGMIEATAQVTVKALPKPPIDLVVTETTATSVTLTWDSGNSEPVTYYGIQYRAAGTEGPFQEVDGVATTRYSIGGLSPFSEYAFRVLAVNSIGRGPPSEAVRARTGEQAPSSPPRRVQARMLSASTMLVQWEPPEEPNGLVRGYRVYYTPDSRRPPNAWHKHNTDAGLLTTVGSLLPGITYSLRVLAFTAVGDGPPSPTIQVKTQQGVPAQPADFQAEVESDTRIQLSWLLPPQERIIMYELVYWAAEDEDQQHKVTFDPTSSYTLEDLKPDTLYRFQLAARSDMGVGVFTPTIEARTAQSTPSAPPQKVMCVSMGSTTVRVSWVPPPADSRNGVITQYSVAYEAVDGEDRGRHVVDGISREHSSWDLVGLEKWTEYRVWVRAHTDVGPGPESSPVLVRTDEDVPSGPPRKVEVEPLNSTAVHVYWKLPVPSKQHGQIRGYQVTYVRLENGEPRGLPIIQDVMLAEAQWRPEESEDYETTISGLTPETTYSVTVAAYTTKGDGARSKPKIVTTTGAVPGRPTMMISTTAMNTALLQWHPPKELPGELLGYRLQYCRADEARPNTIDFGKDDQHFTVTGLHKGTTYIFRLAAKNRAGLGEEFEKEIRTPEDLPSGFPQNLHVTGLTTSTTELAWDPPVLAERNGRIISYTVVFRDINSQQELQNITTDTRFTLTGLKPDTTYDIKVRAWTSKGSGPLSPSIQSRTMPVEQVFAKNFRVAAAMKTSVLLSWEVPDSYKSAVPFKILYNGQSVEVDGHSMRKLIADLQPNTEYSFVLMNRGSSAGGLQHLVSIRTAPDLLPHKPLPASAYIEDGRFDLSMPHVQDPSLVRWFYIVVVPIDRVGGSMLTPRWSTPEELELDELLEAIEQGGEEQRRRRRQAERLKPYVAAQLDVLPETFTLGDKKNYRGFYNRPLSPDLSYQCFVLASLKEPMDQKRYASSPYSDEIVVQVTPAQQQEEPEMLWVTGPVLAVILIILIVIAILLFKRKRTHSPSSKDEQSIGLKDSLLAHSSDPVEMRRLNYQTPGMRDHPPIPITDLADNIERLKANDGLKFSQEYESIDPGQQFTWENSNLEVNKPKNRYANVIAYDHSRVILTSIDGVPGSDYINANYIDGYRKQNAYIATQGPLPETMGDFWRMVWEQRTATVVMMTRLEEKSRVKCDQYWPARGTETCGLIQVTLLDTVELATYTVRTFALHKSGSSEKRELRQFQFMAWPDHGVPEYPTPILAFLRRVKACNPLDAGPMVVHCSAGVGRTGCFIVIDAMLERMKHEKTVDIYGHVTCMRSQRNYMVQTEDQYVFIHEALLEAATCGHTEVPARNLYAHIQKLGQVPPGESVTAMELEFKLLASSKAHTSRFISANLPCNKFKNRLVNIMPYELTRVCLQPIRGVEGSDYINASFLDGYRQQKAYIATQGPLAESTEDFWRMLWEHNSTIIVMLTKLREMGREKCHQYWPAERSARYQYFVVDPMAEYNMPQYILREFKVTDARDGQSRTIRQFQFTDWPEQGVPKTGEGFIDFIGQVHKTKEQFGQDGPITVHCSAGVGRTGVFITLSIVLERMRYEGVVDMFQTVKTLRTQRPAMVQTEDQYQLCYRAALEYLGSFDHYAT

## COC(=O)CCC1=C(c2ccccc2)c2cc(CCC(=O)OC)ccc2C(=O)C1=O
[1]
  pIC50: 6.17

## O=C(O)COc1ccc(CC2=C(n3ccc4ccccc43)c3ccccc3C(=O)C2=O)cc1
[1]
  pIC50: 6.00

## O=C1C=C(S(=O)(=O)O)c2ccccc2C1=O
[2]
  pIC50: 5.28

## O=C1C=Cc2ccccc2C1=O [1,2-NAPHTHOQUINONE]
[1]
  pIC50: 4.61

## NC1=CC(=O)C(=O)c2ccccc21 [4-AMINO-[1,2]NAPHTHOQUINONE]
[2]
  pIC50: 4.61

## CCOC(=O)CCC1=C(c2ccccc2)c2ccccc2C(=O)C1=O
[1]
  pIC50: 6.37

## CC(C)(C)OC(=O)COc1ccc(CC2=C(c3ccccc3)c3ccccc3C(=O)C2=O)cc1
[1]
  pIC50: 5.83

## O=C1C=C(c2ccccc2)c2ccccc2C1=O
[3]
  pIC50: 5.08
[4]
  pIC50: 6.08
[5]
  pIC50: 5.02
[6]
  pIC50: 4.68
[2]
  pIC50: 6.07

## O=C1C=C(c2c[nH]c3cc(C(=O)O)ccc23)c2ccccc2C1=O
[2]
  pIC50: 5.34

## O=C1C=C(c2ccc(-c3ccccc3)cc2)c2ccccc2C1=O
[2]
  pIC50: 5.27

## O=C1C=C(c2ccc(O)cc2)c2ccccc2C1=O
[2]
  pIC50: 6.36

## O=C1C=C(c2cccc3ccccc23)c2ccccc2C1=O
[2]
  pIC50: 5.67

## COc1ccc(C2=CC(=O)C(=O)c3ccccc32)cc1
[2]
  pIC50: 5.28

## Cc1c(C2=CC(=O)C(=O)c3ccccc32)c2ccccc2n1C
[7]
  IC50: Not Active

## CCOC(=O)Nc1cccc2c1C(=O)C(=O)C=C2c1ccccc1
[2]
  pIC50: 6.19

## COC(=O)CCC1=C(n2ccc3ccccc32)c2ccc(CCC(=O)OC)cc2C(=O)C1=O
[1]
  pIC50: 6.03

## COC(=O)CCc1ccc2c(c1)C(c1ccccc1)=CC(=O)C2=O
[1]
  pIC50: 6.48

## O=C1C=C(C2CCCC2)c2ccccc2C1=O
[2]
  pIC50: 5.38

## O=C1C=C(c2c[nH]c3ccc(C(=O)O)cc23)c2ccccc2C1=O
[2]
  pIC50: 5.52

## CCCCCCCCCCC1=CC(=O)C(=O)c2ccccc21
[7]
  IC50: Not Active

## O=C1C=C(OCCCO)c2ccccc2C1=O
[2]
  pIC50: 4.44

## CCOC(=O)COc1ccccc1C1=CC(=O)C(=O)c2ccccc21
[2]
  pIC50: 5.67

## O=C1C=C(N2CCCC2)c2ccccc2C1=O
[2]
  IC50: Not Active

## COc1ccc2c(c1)C(=O)C(=O)C=C2c1ccccc1
[2]
  pIC50: 5.69

## COC(=O)c1ccc(C2=CC(=O)C(=O)c3ccccc32)cc1
[4]
  pIC50: 5.78
[5]
  pIC50: 5.67
[6]
  pIC50: 4.92
[2]
  pIC50: 5.81

## COC(=O)C(Cc1ccccc1)Oc1ccc2c(c1)C(=O)C(=O)C=C2c1ccccc1 (stereo unspecified)
[2]
  pIC50: 5.60

## O=C1C=C(c2cc(F)ccc2F)c2ccccc2C1=O
[2]
  pIC50: 6.30

## COC1=CC(=O)C(=O)c2ccccc21
[2]
  pIC50: 4.54

## CCCCC1=CC(=O)C(=O)c2ccccc21
[7]
  IC50: Not Active

## CC(C)C1=CC(=O)C(=O)c2ccccc21
[2]
  pIC50: 4.99

## CC(C)(C)OC(=O)COc1ccc(CC2=C(n3ccc4ccccc43)c3ccccc3C(=O)C2=O)cc1
Mus musculus
  Reduction: Active
[1]
  pIC50: 6.19

## O=C1C=C(c2ccccc2[N+](=O)[O-])c2ccccc2C1=O
[2]
  pIC50: 5.93

## COC(=O)CCc1ccc2c(c1)C(n1ccc3ccccc31)=CC(=O)C2=O
[1]
  pIC50: 6.04

## CC(C)(C)c1cc(C2=CC(=O)C(=O)c3ccccc32)cc(C(C)(C)C)c1O
[2]
  pIC50: 5.24

## CN(C1=CC(=O)C(=O)c2ccccc21)c1ccccc1
[2]
  pIC50: 4.46

## CCN(CC)C(=O)CCC1=C(c2ccccc2)c2ccccc2C(=O)C1=O
[1]
  pIC50: 6.21

## O=C1C=C(c2c(-c3ccccc3)[nH]c3ccccc23)c2ccccc2C1=O
[7]
  IC50: Not Active

## CCOC(=O)c1ccc(CCC2=C(c3ccccc3)c3ccccc3C(=O)C2=O)cc1
[1]
  pIC50: 6.00

## CCCCCOc1ccc2c(c1)C(c1ccccc1)=CC(=O)C2=O
[7]
  IC50: Not Active

## O=C(O)COc1ccc(CC2=C(c3ccccc3)c3ccccc3C(=O)C2=O)cc1
[1]
  pIC50: 5.81

## O=C1C=C(C2CCCCC2)c2ccccc2C1=O
[3]
  pIC50: 5.09
[4]
  pIC50: 5.49
[5]
  pIC50: 5.52
[6]
  pIC50: 4.75
[2]
  pIC50: 6.49
[8]
  pIC50: 5.05

## O=C(Nc1ccc2c(c1)C(=O)C(=O)C=C2c1ccccc1)OCc1ccccc1
[2]
  pIC50: 5.65

## CCCCCOC1=C(c2ccccc2)c2ccccc2C(=O)C1=O
[2]
  pIC50: 5.57

## CCOC(=O)COc1ccc(C2=CC(=O)C(=O)c3ccccc32)cc1
[2]
  pIC50: 5.97

## O=C1C=C(c2c[nH]c3ccccc23)c2ccccc2C1=O
[3]
  pIC50: 5.50
[4]
  pIC50: 5.51
[5]
  pIC50: 5.71
[6]
  pIC50: 4.59
[2]
  pIC50: 5.95
[8]
  pIC50: 4.99

## CCCCCCC1=CC(=O)C(=O)c2ccccc21
[2]
  pIC50: 5.48

## O=C(Nc1cccc2c1C(=O)C(=O)C=C2c1ccccc1)OCc1ccccc1
[2]
  pIC50: 5.87

## CCOC(=O)CCC1=C(n2ccc3ccccc32)c2ccccc2C(=O)C1=O
[1]
  pIC50: 6.57

## CCCCCOc1ccc2c(c1)C(=O)C(=O)C=C2c1ccccc1
[2]
  pIC50: 6.04

## O=C1C=C(n2ccc3ccccc32)c2ccc(OC(Cc3ccccc3)C(=O)O)cc2C1=O (stereo unspecified)
[2]
  pIC50: 5.68

## O=C1C=C(Cc2ccccc2)c2ccccc2C1=O
[2]
  pIC50: 5.85

## O=C1C=C(c2ccccc2O)c2ccccc2C1=O
[2]
  pIC50: 5.80

## O=C1C=C(c2cc(Cl)ccc2Cl)c2ccccc2C1=O
[2]
  pIC50: 5.30
